pIC50, pKi: −log10 of the molar value. Activity calls are given as the source filed them. The rule behind the calls is not given here.
Experiments:
[1] = target: Neuronal acetylcholine receptor; alpha4/beta2 (Rattus norvegicus) (UniProt P09483+P12390); assay: (§1) Displacement of [3H]epibatidine from rat alpha4/beta2 nAChR expressed in HEK293 cells; type: cell-based
Method in brief: (§2)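 Membranes from HEK293 cells stably expressing rat α4β2, α3β4 or α4β4; [3H]epibatidine competition binding. IC50 converted to Ki by Cheng–Prusoff. Means of 3–5 experiments in duplicate.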

[2] = target: Neuronal acetylcholine receptor; alpha4/beta2 (Rattus norvegicus, UniProt P09483+P12390); assay: as §1; type: cell-based; method in brief: as §2
Sequence of Neuronal acetylcholine receptor; alpha4/beta2 (Rattus norvegicus, UniProt P09483+P12390) (P09483 whole entry): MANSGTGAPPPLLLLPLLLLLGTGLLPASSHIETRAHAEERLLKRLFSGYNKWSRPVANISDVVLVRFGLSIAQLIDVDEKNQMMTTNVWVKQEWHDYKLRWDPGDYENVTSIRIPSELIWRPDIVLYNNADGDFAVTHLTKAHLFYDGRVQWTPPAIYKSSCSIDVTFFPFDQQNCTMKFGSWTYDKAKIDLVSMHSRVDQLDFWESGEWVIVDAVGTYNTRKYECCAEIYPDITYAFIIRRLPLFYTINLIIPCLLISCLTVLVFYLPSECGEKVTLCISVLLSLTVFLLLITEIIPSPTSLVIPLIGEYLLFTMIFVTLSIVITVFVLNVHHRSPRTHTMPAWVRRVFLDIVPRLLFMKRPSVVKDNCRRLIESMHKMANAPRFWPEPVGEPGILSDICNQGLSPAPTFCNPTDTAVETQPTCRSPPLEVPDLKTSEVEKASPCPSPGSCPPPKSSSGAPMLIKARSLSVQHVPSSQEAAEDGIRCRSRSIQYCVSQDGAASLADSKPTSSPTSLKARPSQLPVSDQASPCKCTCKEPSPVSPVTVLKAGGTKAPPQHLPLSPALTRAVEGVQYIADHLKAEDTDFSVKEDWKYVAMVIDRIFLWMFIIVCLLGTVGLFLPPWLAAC
Sequence of Neuronal acetylcholine receptor; alpha4/beta2 (Rattus norvegicus, UniProt P09483+P12390) (P12390 whole entry): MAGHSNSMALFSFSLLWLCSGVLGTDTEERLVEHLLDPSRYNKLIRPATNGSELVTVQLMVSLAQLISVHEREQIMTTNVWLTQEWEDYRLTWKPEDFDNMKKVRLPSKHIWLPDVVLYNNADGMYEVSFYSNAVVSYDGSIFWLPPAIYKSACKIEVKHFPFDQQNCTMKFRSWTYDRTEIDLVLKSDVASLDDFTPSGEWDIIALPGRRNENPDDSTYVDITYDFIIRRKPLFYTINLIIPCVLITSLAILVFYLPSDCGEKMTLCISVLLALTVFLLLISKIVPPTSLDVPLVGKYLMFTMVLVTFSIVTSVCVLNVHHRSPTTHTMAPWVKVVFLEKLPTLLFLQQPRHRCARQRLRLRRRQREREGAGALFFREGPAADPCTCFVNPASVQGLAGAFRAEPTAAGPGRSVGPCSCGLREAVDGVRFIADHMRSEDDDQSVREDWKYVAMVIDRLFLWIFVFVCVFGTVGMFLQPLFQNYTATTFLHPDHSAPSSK

Rattus norvegicus [3] = species on record: Rattus norvegicus; assay: Selectivity ratio of Ki for rat alpha3/beta4 nAChR to Ki for rat alpha4/beta2 nAChR
[4] = target: Sodium-dependent dopamine transporter (Homo sapiens, UniProt Q01959); assay: Displacement of [3H]-dopamine from human DAT expressed in African green monkey COS7 cells after 10 mins; type: cell-based, COS-7
Method in brief: (§3)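 COS7 cells transiently transfected with human SERT, NET or DAT, assayed 40–48 h later. 30 min preincubation with compound in PBS pH 7.4 plus 0.1 mM CaCl2, 0.5 mM MgCl2; ascorbic acid 1 mM added for NET/DAT. Substrate 50 nM final: [3H]serotonin for SERT, [3H]dopamine for NET/DAT.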

[5] = target: T1, Neuronal acetylcholine receptor; alpha3/beta4 (Rattus norvegicus, UniProt P04757+P12392); assay: Displacement of [3H]epibatidine from rat alpha3/beta4 nAChR expressed in HEK293 cells; type: cell-based; method in brief: as §2
T1 sequence (P04757 whole entry): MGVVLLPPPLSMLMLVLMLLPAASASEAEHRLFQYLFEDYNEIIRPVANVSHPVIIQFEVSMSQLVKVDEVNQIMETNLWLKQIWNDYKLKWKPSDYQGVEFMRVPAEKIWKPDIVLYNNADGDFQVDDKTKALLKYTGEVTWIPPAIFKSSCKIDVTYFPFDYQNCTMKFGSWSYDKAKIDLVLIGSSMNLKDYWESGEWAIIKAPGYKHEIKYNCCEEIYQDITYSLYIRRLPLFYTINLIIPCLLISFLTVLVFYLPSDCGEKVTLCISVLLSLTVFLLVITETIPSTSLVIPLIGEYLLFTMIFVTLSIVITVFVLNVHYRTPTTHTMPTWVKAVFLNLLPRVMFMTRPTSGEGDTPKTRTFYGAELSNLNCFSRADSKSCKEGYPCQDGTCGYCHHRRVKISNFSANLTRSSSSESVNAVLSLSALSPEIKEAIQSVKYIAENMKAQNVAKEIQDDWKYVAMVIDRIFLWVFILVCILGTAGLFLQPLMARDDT
T1 sequence (P12392 whole entry): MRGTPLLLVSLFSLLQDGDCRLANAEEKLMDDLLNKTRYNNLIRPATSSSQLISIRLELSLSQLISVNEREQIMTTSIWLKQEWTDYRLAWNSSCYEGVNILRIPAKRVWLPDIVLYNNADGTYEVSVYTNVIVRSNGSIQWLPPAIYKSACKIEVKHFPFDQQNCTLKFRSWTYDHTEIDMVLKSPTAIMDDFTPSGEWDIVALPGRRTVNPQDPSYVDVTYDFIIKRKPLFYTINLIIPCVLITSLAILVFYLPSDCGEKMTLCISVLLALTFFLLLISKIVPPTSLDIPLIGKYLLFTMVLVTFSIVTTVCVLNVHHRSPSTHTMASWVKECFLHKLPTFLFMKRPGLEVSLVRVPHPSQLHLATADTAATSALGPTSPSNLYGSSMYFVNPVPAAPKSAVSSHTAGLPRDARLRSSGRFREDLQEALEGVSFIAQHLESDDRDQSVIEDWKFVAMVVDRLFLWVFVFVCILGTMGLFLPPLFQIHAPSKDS

[6] = target: Neuronal acetylcholine receptor; alpha4/beta4 (Rattus norvegicus, UniProt P09483+P12392); assay: Displacement of [3H]epibatidine from rat alpha4/beta4 nAChR expressed in HEK293 cells; type: cell-based; method in brief: as §2
Sequence of Neuronal acetylcholine receptor; alpha4/beta4 (P09483 whole entry): as the sequence (P09483 whole entry) above
Sequence of Neuronal acetylcholine receptor; alpha4/beta4 (P12392 whole entry): as the sequence (P12392 whole entry) above

[7] = target: Sodium-dependent serotonin transporter (Homo sapiens, UniProt P31645); assay: Displacement of [3H]-serotonin from human SERT expressed in African green monkey COS7 cells after 10 mins; type: cell-based, COS-7; method in brief: as §3
Sequence of Sodium-dependent serotonin transporter (P31645 whole entry): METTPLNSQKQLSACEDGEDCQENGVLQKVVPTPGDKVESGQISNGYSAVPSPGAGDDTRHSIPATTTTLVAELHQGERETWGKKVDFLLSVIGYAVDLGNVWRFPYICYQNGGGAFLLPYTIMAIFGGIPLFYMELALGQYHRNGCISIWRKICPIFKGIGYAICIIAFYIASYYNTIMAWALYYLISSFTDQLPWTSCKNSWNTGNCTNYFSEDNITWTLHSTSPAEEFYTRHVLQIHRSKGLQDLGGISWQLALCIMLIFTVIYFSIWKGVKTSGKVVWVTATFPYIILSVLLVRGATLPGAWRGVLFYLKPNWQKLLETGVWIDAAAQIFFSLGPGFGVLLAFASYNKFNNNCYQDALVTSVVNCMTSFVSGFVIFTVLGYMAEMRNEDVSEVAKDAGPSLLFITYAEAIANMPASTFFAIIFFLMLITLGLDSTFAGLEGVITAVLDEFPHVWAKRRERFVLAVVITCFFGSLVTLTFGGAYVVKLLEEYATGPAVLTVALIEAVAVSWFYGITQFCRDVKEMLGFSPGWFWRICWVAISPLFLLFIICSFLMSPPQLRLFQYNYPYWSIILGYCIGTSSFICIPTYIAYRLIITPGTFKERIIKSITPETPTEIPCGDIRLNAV

Rattus norvegicus [8] = species on record: Rattus norvegicus; assay: Selectivity ratio of Ki for rat alpha4/beta4 nAChR to Ki for rat alpha4/beta2 nAChR
Mus musculus = assay: Antidepressant like activity in mouse at 30 mg/kg, sc administered 20 mins before test measured for 6 mins by forced swimming test; type: functional, organism-based; design: dose 30 mg/kg
Method in brief: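 Mice, n = 7–8, placed singly in a 16 cm beaker holding 20 cm of water at 23.5–24.5 °C. Compound in 0.9% saline given sc at 10 mL/kg 20 min before testing. Swim distance tracked by camera over 6 min, with the first minute excluded. Analysed by one-way ANOVA with planned comparisons.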

[9] = target: T1, Neuronal acetylcholine receptor; alpha3/beta4; assay: Antagonist activity at rat alpha3/beta4 nAChR expressed in HEK293 cells assessed as inhibition of (S)-nicotine-induced activity by FLIPR membrane potential blue assay; type: cell-based
Method in brief: (§4)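 Mouse α4β2 in stably transfected HEK293T cells and rat α3β4 in stable HEK293 cells; FLIPR Membrane Potential Blue read-out. (S)-Nicotine agonist at EC70–EC80: 1 μM for α4β2, 3 μM for α3β4. Functional IC50 from 3–5 experiments in duplicate.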

[10] = Selectivity ratio of Ki for rat/mouse alpha7 nAChR/5HT3A to Ki for rat alpha4/beta2 nAChR
[11] = Displacement of [3H]MLA from rat/mouse alpha7 nAChR/5HT3A expressed in tsA201 cells; type: cell-based
Method in brief: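 [3H]MLA binding on membranes from tsA201 cells transiently expressing a chimera of rat α7 amino-terminal domain and murine 5-HT3A ion-channel domain. Ki from IC50 via Cheng–Prusoff; 3–5 experiments in duplicate.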

[12] = target: Nicotinic acetylcholine receptor alpha-4/beta-2 (Mus musculus, UniProt Q8R493+Q9ERK7); assay: Antagonist activity at mouse alpha4/beta2 nAChR expressed in HEK293 cells assessed as inhibition of (S)-nicotine-induced activity by FLIPR membrane potential blue assay; type: cell-based; method in brief: as §4
Sequence of Nicotinic acetylcholine receptor alpha-4/beta-2 (Q9ERK7 whole entry): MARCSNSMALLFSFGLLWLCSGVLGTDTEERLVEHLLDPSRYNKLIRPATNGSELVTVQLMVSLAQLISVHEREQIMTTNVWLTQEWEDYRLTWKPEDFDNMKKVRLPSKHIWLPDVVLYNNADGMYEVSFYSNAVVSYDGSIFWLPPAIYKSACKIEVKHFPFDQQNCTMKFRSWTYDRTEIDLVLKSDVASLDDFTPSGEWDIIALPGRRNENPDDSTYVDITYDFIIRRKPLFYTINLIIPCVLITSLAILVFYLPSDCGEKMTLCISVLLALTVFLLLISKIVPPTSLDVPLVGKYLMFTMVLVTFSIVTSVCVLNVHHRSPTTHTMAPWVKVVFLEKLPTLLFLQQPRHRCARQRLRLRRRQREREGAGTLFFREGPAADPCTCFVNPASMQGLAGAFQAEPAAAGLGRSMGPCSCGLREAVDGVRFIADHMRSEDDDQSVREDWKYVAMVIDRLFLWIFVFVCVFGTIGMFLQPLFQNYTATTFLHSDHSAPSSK
Sequence of Nicotinic acetylcholine receptor alpha-4/beta-2 (Q8R493 whole entry): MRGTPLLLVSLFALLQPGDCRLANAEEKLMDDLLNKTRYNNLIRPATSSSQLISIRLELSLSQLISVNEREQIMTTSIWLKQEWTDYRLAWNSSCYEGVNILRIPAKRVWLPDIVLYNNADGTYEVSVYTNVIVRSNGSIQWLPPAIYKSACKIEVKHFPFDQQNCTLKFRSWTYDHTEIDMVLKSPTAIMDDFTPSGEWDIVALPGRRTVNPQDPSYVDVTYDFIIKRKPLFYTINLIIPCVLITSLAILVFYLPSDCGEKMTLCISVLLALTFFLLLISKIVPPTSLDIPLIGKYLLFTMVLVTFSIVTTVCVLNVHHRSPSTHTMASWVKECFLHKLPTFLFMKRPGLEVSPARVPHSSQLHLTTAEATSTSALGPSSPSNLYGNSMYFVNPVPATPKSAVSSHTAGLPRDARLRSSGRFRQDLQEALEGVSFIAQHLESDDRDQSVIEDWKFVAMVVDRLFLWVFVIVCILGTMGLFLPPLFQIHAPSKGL

[13] = target: Sodium-dependent noradrenaline transporter (Homo sapiens, UniProt P23975); assay: Displacement of [3H]-dopamine from human NET expressed in African green monkey COS7 cells after 10 mins; type: cell-based, COS-7; method in brief: as §3
Sequence of Sodium-dependent noradrenaline transporter (P23975 whole entry): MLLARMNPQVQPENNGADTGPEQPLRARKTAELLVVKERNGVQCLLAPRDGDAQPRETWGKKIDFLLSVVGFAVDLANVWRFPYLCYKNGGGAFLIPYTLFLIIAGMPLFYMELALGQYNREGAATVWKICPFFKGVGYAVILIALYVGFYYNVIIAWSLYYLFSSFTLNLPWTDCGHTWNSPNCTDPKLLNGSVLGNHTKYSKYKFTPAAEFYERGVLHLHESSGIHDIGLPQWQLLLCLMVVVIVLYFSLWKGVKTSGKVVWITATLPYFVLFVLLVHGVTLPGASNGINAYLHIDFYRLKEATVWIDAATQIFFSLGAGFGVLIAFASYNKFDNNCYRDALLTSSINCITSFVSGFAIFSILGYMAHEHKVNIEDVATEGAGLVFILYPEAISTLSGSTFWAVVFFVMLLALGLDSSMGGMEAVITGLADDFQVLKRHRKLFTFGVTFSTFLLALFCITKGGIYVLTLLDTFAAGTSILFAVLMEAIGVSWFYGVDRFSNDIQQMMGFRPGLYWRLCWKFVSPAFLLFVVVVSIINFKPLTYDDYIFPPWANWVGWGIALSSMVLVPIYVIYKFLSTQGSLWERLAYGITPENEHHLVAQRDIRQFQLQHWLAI

[14] = target: Neuronal acetylcholine receptor subunit alpha-7 (Homo sapiens, UniProt P36544); assay: Displacement of [3H]cytisine from alpha7 nAChR (unknown origin)
Sequence of Neuronal acetylcholine receptor subunit alpha-7 (P36544 whole entry): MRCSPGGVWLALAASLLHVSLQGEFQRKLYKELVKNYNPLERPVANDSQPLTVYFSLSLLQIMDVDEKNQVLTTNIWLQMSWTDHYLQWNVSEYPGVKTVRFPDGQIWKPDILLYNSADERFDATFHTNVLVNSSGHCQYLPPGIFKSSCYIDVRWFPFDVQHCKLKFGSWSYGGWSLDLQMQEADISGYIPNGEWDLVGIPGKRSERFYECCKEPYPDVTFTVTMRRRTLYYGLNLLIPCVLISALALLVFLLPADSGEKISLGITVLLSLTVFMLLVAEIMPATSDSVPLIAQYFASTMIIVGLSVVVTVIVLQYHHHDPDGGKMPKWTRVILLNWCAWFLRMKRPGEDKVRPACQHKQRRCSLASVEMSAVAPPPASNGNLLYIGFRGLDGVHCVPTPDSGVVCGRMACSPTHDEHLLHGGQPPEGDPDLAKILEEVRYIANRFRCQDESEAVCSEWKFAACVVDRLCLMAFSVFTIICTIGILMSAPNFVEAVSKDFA

[15] = target: Neuronal acetylcholine receptor; alpha4/beta2 (Homo sapiens, UniProt P17787+P43681); assay: Displacement of [3H]cytisine from alpha4/beta2 nAChR (unknown origin); type: protein-complex assay

Row | SMILES | inhibition [1] | pKi [2] | pKi [5] | pKi [6] | pIC50 [9] | pKi [11] | pIC50 [12] | other results
1 | COc1cc2c(cc1OC)CN(C)CC2 | Dose-dependent effect | 6.06 | 3.52 | 3.52 | 4.00 | < 3.30 | 4.92 | Ratio Ki (Rattus norvegicus [3]): > 300; pKi [4]: < 2.00; pKi [7]: 4.33; Ratio Ki (Rattus norvegicus [8]): > 300; Activity (Mus musculus): Active; Ratio Ki [10]: > 300; pKi [13]: 3.89
2 | CN1CCc2cc3c(cc2C1)OCO3 | Dose-dependent effect | 5.77 | 3.52 | 4.30 | 3.52 | 3.30 | 5.59 | –
3 | CCCCC1c2cc(OC)c(OC)cc2CCN1C (stereo unspecified) | – | 4.52 | – | – | – | – | < 3.52 | –
4 | CO[C@H]1CC=C2CCN3CCC4=C(CC(=O)OC4)[C@]23C1 | – | – | – | – | – | – | – | pKi [14]: 4.98
5 | COc1cc2c(cc1O)CCN(C)C2 | Dose-dependent effect | 5.00 | 3.52 | 4.00 | 3.00 | < 3.30 | 4.48 | –
6 | CCC1c2cc(OC)c(OC)cc2CCN1C (stereo unspecified) | – | 3.52 | – | – | – | – | < 3.52 | –
7 | COc1cc2c(cc1OC)C(C1CCCCC1)N(C)CC2 (stereo unspecified) | – | 3.52 | – | – | – | – | < 3.52 | –
8 | COc1cc2c(cc1OC)C(c1ccccc1)N(C)CC2 (stereo unspecified) | – | 4.00 | – | – | – | – | < 3.52 | –
9 | COc1cccc(C2c3cc(OC)c(OC)cc3CCN2C)c1 (stereo unspecified) | – | 3.52 | – | – | – | – | < 3.52 | –
10 | COc1ccc(C2c3cc(OC)c(OC)cc3CCN2C)cc1OC (stereo unspecified) | – | < 3.52 | – | – | – | – | < 3.52 | –
11 | CN1CCc2cc(O)c(O)cc2C1 | Dose-dependent effect | 5.17 | 4.00 | 4.00 | < 3.00 | < 3.30 | 4.80 | –
12 | COc1cc2c(cc1O)CN(C)CC2 | Dose-dependent effect | 5.77 | 3.52 | 4.00 | < 3.00 | < 3.30 | 5.36 | –
13 | COc1cc2c(cc1OC)C1CCCN1CC2 (racemic) | Dose-dependent effect | 5.26 | 3.52 | 4.00 | 4.00 | < 3.30 | 4.51 | –
14 | c1c2c(cc3c1OCO3)C1CCCN1CC2 (racemic) | Dose-dependent effect | 6.26 | 4.00 | 4.68 | 4.00 | – | 5.48 | –
15 | COc1cc2c(cc1O)CCN1CCCC21 (racemic) | Dose-dependent effect | 4.00 | 3.52 | 4.00 | 3.52 | 3.30 | 4.30 | –
16 | COc1cc2c(cc1O)C1CCCN1CC2 (racemic) | Dose-dependent effect | 5.47 | 4.00 | 4.00 | 3.52 | 3.52 | 4.64 | –
17 | Oc1cc2c(cc1O)C1CCCN1CC2 (racemic) | Dose-dependent effect | 4.96 | 4.00 | 4.30 | 3.00 | 3.52 | 4.00 | –
18 | COc1cc2c(cc1OC)[C@]13CCCC[C@H]1CCN3CC2 (relative stereo) | Dose-dependent effect | 4.00 | 4.00 | 4.00 | 4.30 | 4.52 | 4.51 | –
19 | c1c2c(cc3c1OCO3)[C@]13CCCC[C@H]1CCN3CC2 (relative stereo) | Dose-dependent effect | 5.14 | 4.52 | 4.30 | 4.30 | 4.74 | 5.04 | –
20 | COc1cc2c(cc1O)CCN1CC[C@@H]3CCCC[C@@]231 (relative stereo) | Dose-dependent effect | 5.07 | 4.00 | 4.30 | 4.30 | 4.70 | 5.64 | –
21 | COc1cc2c(cc1O)[C@]13CCCC[C@H]1CCN3CC2 (relative stereo) | Dose-dependent effect | 4.74 | 4.52 | 4.64 | 4.48 | 5.26 | 5.54 | –
22 | Oc1cc2c(cc1O)[C@]13CCCC[C@H]1CCN3CC2 (relative stereo) | Dose-dependent effect | 5.82 | 4.52 | 4.72 | 4.30 | 5.14 | 6.24 | –
23 | COc1cc2c(cc1O)CCN1CC=C3C=C[C@H](OC)C[C@]321 [ERYSODINE] | – | – | – | – | – | – | – | pKi [14]: 5.12
24 | COc1cc2c(cc1OC)[C@]13C[C@@H](OC)C=CC1=CCN3CC2 [ERYSOTRINE] | – | – | – | – | – | – | – | pKi [15]: 6.22

Reference: ChEMBL document CHEMBL3233008, “Design, synthesis, and biological evaluation of Erythrina alkaloid analogues as neuronal nicotinic acetylcholine receptor antagonists” (J Med Chem, 2013)
